Results from ChEMBL document CHEMBL1800020, “Synthesis, conformation and biology of naphthoxylosides” (Bioorg Med Chem, 2011).
Active and inactive are the calls of the source. No cut-off for these calls is given here.

What was measured:
HCC70 [1] = test: Antiproliferative activity against human HCC70 cells after 96 hrs by crystal violet staining method; assay type: functional; conditions: read-out: ED50 (the source's name)
Method in brief: (§1)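 Normal breast fibroblasts (CCD-1095Sk) or HCC70 breast carcinoma cells seeded at 5000 cells/well, in MEM or RPMI-1640 with 10% fetal calf serum. After 24 h, switched to serum-free Ham's F-12 with insulin (10 µg/mL) and transferrin (25 µg/mL) plus increasing xyloside concentrations, 96 h total. Fixed in 1% glutaraldehyde, stained with 0.1% crystal violet, lysed in 1% Triton X-100, read at A600. ED50 taken from % of untreated growth.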

HCC70 [2] = test: Induction of glycosaminoglycan chains priming from beta-D-xylopyranoside in human HCC70 cells using [35S]-Sulfate after 30 mins by beta counting; assay type: functional, cell-based
Method in brief: (§2)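 Confluent monolayers incubated with xylosides in low-sulfate labeling medium with 2 mM glutamine and 20 µCi/mL [35S]sulfate; xylosides diluted from 20 mM stocks in Me2SO/water 1:1. Medium collected, labeled polyanions captured on DEAE-cellulose, free primed GAG chains separated from PG on Octyl-Sepharose. Ethanol-precipitated, sized by Superose 6 gel-permeation FPLC, radioactivity counted by beta counter.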

[3] = Antiproliferative activity against human CCD-1095SK cells after 96 hrs by crystal violet staining method; assay type: cell-based; conditions: for GI50 at 96 h: CCD-1095SK cells, read-out: ED50; method in brief: as §1
CCD-1095SK = test: Induction of glycosaminoglycan chains priming in human CCD-1095SK cells using [35S]-Sulfate after 30 mins by beta counting; assay type: functional, cell-based; method in brief: as §2
HCC70 [4] = test: Inhibition of endogenous proteoglycans production in human HCC70 cells at 0.1 mM; assay type: functional
HCC70 [5] = test: Inhibition of glycosaminoglycan chains priming from beta-D-xylopyranoside in human HCC70 cells at 0.1 mM; assay type: functional

Question: Which EC50 (HCC70 [1]; Homo sapiens, HCC70, 96 h) does the source give for `O[C@H]1[C@H](Oc2ccc3ccccc3c2)OC[C@@H](O)[C@@H]1F` here?
Answer: 94 µM

Question: And the Activity (HCC70 [2])?
Answer: inactive

Question: What about the GI50 at 96 h [3] of the same compound?
Answer: 72 µM

Question: And the Activity (CCD-1095SK)?
Answer: inactive

Question: For `O[C@H]1[C@H](Oc2ccc3ccccc3c2)OC[C@@H](O)[C@H]1O`, which EC50 (HCC70 [1]; Homo sapiens, HCC70, 96 h) is on record?
Answer: 178 µM

Question: What about the Activity (HCC70 [2]) of the same compound?
Answer: inactive

Question: And the GI50 at 96 h [3]?
Answer: 182 µM

Question: What about the Activity (CCD-1095SK) of the same compound?
Answer: inactive

Question: Which results are given for `O[C@H]1[C@H](Oc2ccc3ccccc3c2)OCC[C@@H]1O`?
Answer: EC50 (HCC70 [1]; Homo sapiens, HCC70, 96 h): 284 µM; inhibition at 100 µM (HCC70 [4]): 24%; Activity (HCC70 [2]): inactive; GI50 at 96 h [3]: 285 µM; Activity (CCD-1095SK): inactive

Question: With `O[C@@H]1[C@@H](O)[C@H](Oc2ccc3ccccc3c2)OC[C@H]1O` (stereo in doubt; 1b) as the compound, how does the EC50 (HCC70 [1]) read?
Answer: 91 µM

Question: What about the Activity (HCC70 [2]) of the same compound?
Answer: Active

Question: What about the GI50 ([3]; ccd-1095sk, 96 h, read-out: ED50 (the source's name)) of the same compound?
Answer: 243 µM

Question: What about the Activity (CCD-1095SK) of the same compound?
Answer: Active

Question: For `O[C@@H]1[C@@H](F)[C@H](Oc2ccc3ccccc3c2)OC[C@H]1O`, which EC50 (HCC70 [1]; Homo sapiens, HCC70, 96 h) is on record?
Answer: 22 µM

Question: And the Activity (HCC70 [2])?
Answer: inactive

Question: What about the GI50 at 96 h [3] of the same compound?
Answer: 12 µM

Question: What about the Activity (CCD-1095SK) of the same compound?
Answer: inactive

Question: Which EC50 (HCC70 [1]; Homo sapiens, HCC70, 96 h) does the source give for `O[C@@H]1[C@@H](O)[C@H](Oc2ccc3ccccc3c2)OC[C@@H]1O` here?
Answer: 371 µM

Question: What about the Activity (HCC70 [2]) of the same compound?
Answer: inactive

Question: What about the GI50 at 96 h [3] of the same compound?
Answer: 48 µM

Question: What about the Activity (CCD-1095SK) of the same compound?
Answer: inactive

Question: Which EC50 (HCC70 [1]; Homo sapiens, HCC70, 96 h) does the source give for `CO[C@@H]1CO[C@@H](Oc2ccc3ccccc3c2)[C@H](O)[C@H]1O` here?
Answer: 135 µM

Question: And the Activity (HCC70 [2])?
Answer: inactive

Question: What about the GI50 at 96 h [3] of the same compound?
Answer: 93 µM

Question: And the Activity (CCD-1095SK)?
Answer: inactive

Question: With `Oc1ccc2cc(O[C@@H]3OC[C@@H](O)[C@H](O)[C@H]3O)ccc2c1` as the compound, how does the Activity (HCC70 [2]) read?
Answer: Active

Question: And the Activity (CCD-1095SK)?
Answer: Active

Question: With `O[C@@H]1CO[C@@H](Oc2ccc3ccccc3c2)C[C@H]1O` as the compound, how does the EC50 (HCC70 [1]; Homo sapiens, HCC70, 96 h) read?
Answer: 228 µM

Question: What about the Activity (HCC70 [2]) of the same compound?
Answer: inactive

Question: What about the GI50 at 96 h [3] of the same compound?
Answer: 19 µM

Question: What about the Activity (CCD-1095SK) of the same compound?
Answer: inactive

Question: With `O[C@@H]1[C@@H](O)[C@H](Oc2ccc3ccccc3c2)OC[C@H]1F` as the compound, how does the EC50 (HCC70 [1]; Homo sapiens, HCC70, 96 h) read?
Answer: 37 µM

Question: What about the inhibition at 100 µM (HCC70 [5]) of the same compound?
Answer: 23%

Question: What about the inhibition at 100 µM (HCC70 [4]) of the same compound?
Answer: 33%

Question: And the Activity (HCC70 [2])?
Answer: inactive

Question: What about the GI50 at 96 h [3] of the same compound?
Answer: 32 µM

Question: What about the Activity (CCD-1095SK) of the same compound?
Answer: inactive

Question: For `CO[C@H]1[C@H](Oc2ccc3ccccc3c2)OC[C@@H](O)[C@@H]1O`, which EC50 (HCC70 [1]; Homo sapiens, HCC70, 96 h) is on record?
Answer: 127 µM

Question: And the Activity (HCC70 [2])?
Answer: inactive

Question: And the GI50 at 96 h [3]?
Answer: 55 µM

Question: What about the Activity (CCD-1095SK) of the same compound?
Answer: inactive

Question: Which results are given for `O[C@@H]1CO[C@@H](Oc2ccc3ccccc3c2)[C@H](O)C1`?
Answer: EC50 (HCC70 [1]; Homo sapiens, HCC70, 96 h): 179 µM; Activity (HCC70 [2]): inactive; GI50 at 96 h [3]: 79 µM; Activity (CCD-1095SK): inactive

Question: With `CO[C@@H]1[C@@H](O)[C@H](Oc2ccc3ccccc3c2)OC[C@H]1O` as the compound, how does the EC50 (HCC70 [1]; Homo sapiens, HCC70, 96 h) read?
Answer: 145 µM

Question: What about the Activity (HCC70 [2]) of the same compound?
Answer: inactive

Question: What about the GI50 at 96 h [3] of the same compound?
Answer: 17 µM

Question: And the Activity (CCD-1095SK)?
Answer: inactive
